# Source: PubChem (several laboratories)
# Most compounds without a hit are left out; they make up all but 2.1% or so of the library.
# Statin myotox sup: suppressors of simvastatin-induced myotoxicity in C2C12 myotubes; 0.78% of 330,000 active; ATP luminescence, 48 h; scaled: DMSO 0, geranylgeraniol control 100; rescue of ATP level, % at 7.49 µM; AID 602340;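 active = mean ATP rescue above about 67%, or every replicate alone reaching that limit, limit read from the data, passing the limit was not always enough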;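 also: myotubes were challenged with 10 µM simvastatin during compound exposure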
# ASAP1 GAP inh: blocks human ASAP1-stimulated Arf1 GTP hydrolysis; Q9ULH1; GDP FP detection; inhibition, % at 16.5 µM; 0.19% of 360,000 active; AID 624377; in the data active = inhibition above about 25%;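 also: 0% = vehicle with enzyme and substrate and 100% = no enzyme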
# APOBEC3A inh: inhibitors of human APOBEC3A DNA deaminase; recombinant A3A, FAM/TAMRA ssDNA deamination fluorescence; inhibition, % at 20 µM; 0.41% of 330,000 active; AID 493011;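 active = at least 40% inhibition at 20 µM here, with at most 30% in a related deaminase screen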;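 also: plate controls were A3A with DMSO for no effect and wells lacking A3A enzyme for full effect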
# Target sequence (P31941 whole entry, looked up): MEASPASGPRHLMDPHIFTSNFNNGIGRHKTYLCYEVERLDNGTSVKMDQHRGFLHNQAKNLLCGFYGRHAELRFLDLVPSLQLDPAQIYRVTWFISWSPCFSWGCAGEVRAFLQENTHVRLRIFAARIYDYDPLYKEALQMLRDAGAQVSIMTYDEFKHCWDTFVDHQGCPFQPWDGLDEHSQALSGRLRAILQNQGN
# ARFGAP1 inhibitor: inhibits rat ARF GTPase activating protein 1. AID 651572. Arfgap1-stimulated ARF1 GTP hydrolysis, GDP FP detection. Q62848. 0.26% of 360,000 active. inhibition, % at 16.5 µM;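 active = inhibition above a per-plate limit, mean inhibition of low control wells plus 3 SD, cut at about 25% in these data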;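 also: 0% = DMSO wells with enzyme and 100% = wells lacking Arfgap1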
#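 Material – truncated rat Arfgap1 GAP domain · Buffer or medium – HEPES-based buffer, pH 7.5 · Reagent – human ARF1(Δ1-17)-GTP substrate · Dosing – 16.5 µM single point, 1.26% DMSO · Schedule – GTP hydrolysis reaction 2 h at 25 °C · Technique – GDP detection by fluorescence polarization · Benchmarks – No-Arfgap1 wells (100%) versus DMSO full-reaction wells (0%) · Repeats – single replicate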
# Mot1-301 SUMO: SUMOylation pathway inhibition by Mot1-301 growth rescue | AID 2716 | growth rescue, % at 18.8 µM | 1% of 320,000 active | S. cerevisiae Mot1-301 growth rescue, ATP luminescence, 38.5C; percent above DMSO median, 100 means doubled;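 active = every valid replicate shows activation above 250% relative to neutral control wells; inactive = the rest, any valid replicate at or below 250%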;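 also: OY570 slx delta 5 strain wells were the positive control but not used for scaling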
# APOBEC3G inh: APOBEC3G (human) deaminase inhibition | recombinant A3G, ssDNA deamination FAM/TAMRA fluorescence | 0.28% of 330,000 active | AID 493012 | inhibition, % at 20 µM;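 active = inhibition of at least 40% at 20 µM, with no more than 30% in the related APOBEC3A deaminase screen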;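 also: plate controls were DMSO wells with A3G for no effect and wells lacking A3G enzyme for full effect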
# Target sequence (Q9HC16 whole entry, looked up): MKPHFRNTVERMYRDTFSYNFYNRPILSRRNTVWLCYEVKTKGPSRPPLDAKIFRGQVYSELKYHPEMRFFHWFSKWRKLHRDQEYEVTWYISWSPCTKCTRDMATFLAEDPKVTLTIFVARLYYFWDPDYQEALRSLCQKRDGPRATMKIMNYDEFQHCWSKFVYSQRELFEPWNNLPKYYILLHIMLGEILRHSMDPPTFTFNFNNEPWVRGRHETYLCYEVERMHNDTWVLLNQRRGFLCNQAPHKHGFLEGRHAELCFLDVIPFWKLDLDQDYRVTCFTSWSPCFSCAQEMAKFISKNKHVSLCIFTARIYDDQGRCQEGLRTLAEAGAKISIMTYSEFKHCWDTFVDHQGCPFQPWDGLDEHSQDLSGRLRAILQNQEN
# A3G conf: APOBEC3G (human) deaminase inhibition, confirmed. shares compounds with APOBEC3G inh. recombinant A3G ssDNA deaminase, UDG/FAM-TAMRA fluorescence. inhibition, % at 20 µM. 72% of 890 active. AID 493152;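 active = inhibition reaching a set limit in any replicate at 20 µM, the limit being 80% of the first screen's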
# UDG A3G counter: inhibits E. coli UDG, flagging false APOBEC3G inhibitors; shares compounds with APOBEC3G inh; UDG counterscreen, FAM/TAMRA oligo fluorescence; inhibition, % at 20 µM; 710 tested, under 10 active;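 active = compounds giving 40% or more inhibition at 20 µM in any one of the three replicates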;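 also: plate controls were DMSO wells with UDG and oligo for no effect and DMSO wells lacking both for full effect; inhibitors lower the FAM signal released by uracil excision and alkaline cleavage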
# * = called active by the depositor; nt = not tested or not shown.
SMILES,Statin myotox sup,ASAP1 GAP inh,APOBEC3A inh,ARFGAP1 inhibitor,Mot1-301 SUMO,APOBEC3G inh,A3G conf,UDG A3G counter
C[C@@H]1CCCCO[C@H](CN(C)CC2CCCCC2)[C@H](C)CN([C@H](C)CO)C(=O)c2cc(NS(C)(=O)=O)ccc2O1,-9,nt,nt,nt,nt,nt,nt,nt
COc1ccc(/C=N/n2c(-c3n[nH]c4c3CCC4)n[nH]c2=S)cc1,nt,-4,-8,4,4,40*,74*,-2
Cc1nn(C)c(Cl)c1CN1CCN(CC(C)C)C(CCO)C1 (centres undefined),9,2,5,-9,1,-2,nt,nt
CN(C)CCCNC(=O)C[C@H]1CC[C@@H]2[C@@H](COc3ccc(NC(=O)c4cccc(F)c4)cc3C(=O)N2C)O1,-10,nt,nt,nt,nt,nt,nt,nt
Cc1[nH]c(=S)c(C#N)c2c1CCCC2,nt,-8,-5,6,8,50*,83*,-2
COc1ccc(OC)c(N=c2ssnc2Cl)c1,11,-5,1,11,-52,74*,69*,-4
CCc1ccc(-c2cc(C(=O)N/N=C/c3ccccn3)[nH]n2)cc1,nt,13,4,6,7,-5,nt,nt
C[C@H](CO)N1C[C@H](C)[C@H](CN(C)S(=O)(=O)c2ccc3c(c2)OCCCO3)OCc2cn(nn2)CCCC1=O,-21,nt,nt,nt,nt,nt,nt,nt
Nc1nc2cc(S(=O)(=O)N3CCOCC3)ccc2o1,4,-18,2,-22,73,46*,43*,-5
Cc1ccc(C2(C)NC(=O)N(CC(=O)Nc3nc(-c4ccccn4)cs3)C2=O)cc1 (centres undefined),11,-7,2,-4,106,56*,67*,0
O=C(O)CSC1CC(=O)N(c2cccc(Cl)c2)C1=O (centres undefined),7,1,-5,-5,-1,-4,nt,nt
COc1cc(SSc2cc(OC)cc([N+](=O)[O-])c2N)c(N)c([N+](=O)[O-])c1,9,-9,-2,-14,-5,42*,79*,10
O=C(COC(=O)c1ccccc1)NCc1ccco1,-15,-10,30,-6,-26,10,nt,nt
C=CCCC(=O)Nc1ccc(Br)cn1,nt,-2,0,4,51,55*,13,nt
C=C(C)Cn1c(-c2cccs2)n[nH]c1=S,14,-4,2,-7,14,55*,55*,6
Cc1ccc(S(=O)(=O)NCC[C@@H]2CC[C@@H](NC(=O)c3ccccn3)[C@@H](CO)O2)cc1,11,nt,nt,nt,nt,nt,nt,nt
CC(C)CSc1n[nH]c(=S)s1,nt,-16,-3,2,-26,42*,90*,5
COc1ccccc1-c1cnc2c(c1)C(=O)N([C@H](C)CO)C[C@H](C)[C@H](CN(C)CC1CCOCC1)O2,-8,nt,nt,nt,nt,nt,nt,nt
O=C(C[C@H]1C[C@@H]2c3cc(NC(=O)NC4CCCC4)ccc3O[C@@H]2[C@@H](CO)O1)NCc1ccc(Oc2ccccc2)cc1,-52,nt,nt,nt,nt,nt,nt,nt
CCc1cccc(C)c1NC(=S)NCc1ccc2c(c1)cc(C)n2C,-36,11,-3,5,5,40*,-1,2
C/C=C/c1ccc([C@H]2[C@@H](CO)N[C@@H]2CNC(=O)CC2CC2)cc1,-9,nt,nt,nt,nt,nt,nt,nt
O=C1CCC(C(=O)Nc2cccc(S(=O)(=O)Nc3ccccc3F)c2)=NN1,8,-5,5,-7,12,73*,63*,3
COC(=O)C1=C(C(=O)OC)SC2(S1)C(C(=O)OC)=C(C(=O)OC)SC1=C2c2cc(C)ccc2NC1(C)C,-3,7,1,3,nt,45*,40*,-3
CC(C)NC(=O)NCC[C@H]1CC[C@H](NS(=O)(=O)c2ccc(-c3ccccc3)cc2)[C@H](CO)O1,10,nt,nt,nt,nt,nt,nt,nt
C=CCn1c(-c2sccc2C)n[nH]c1=S,nt,-3,5,-10,7,44*,7,nt
SMILES,Statin myotox sup,ASAP1 GAP inh,APOBEC3A inh,ARFGAP1 inhibitor,Mot1-301 SUMO,APOBEC3G inh,A3G conf,UDG A3G counter
COc1ccc(S(=O)(=O)Nc2ccc3c(c2)C(=O)N([C@H](C)CO)C[C@@H](C)[C@@H](CN(C)C(=O)Nc2cccc4ccccc24)OCCCC[C@@H](C)O3)cc1,20,nt,nt,nt,nt,nt,nt,nt
CN1/C(=C/C2CC(=O)N(c3cccc4ccccc34)C2=O)C(C)(C)c2ccccc21 (centres undefined),-23,-3,0,-7,-14,-2,nt,nt
Cc1cc(C(=O)COc2ccccc2C(N)=O)c(C)n1C,-4,-19,-9,4,-15,-4,nt,nt
O=C(CC1CC1)Nc1ccc2c(c1)[C@H]1C[C@H](CC(=O)NC3CCCCC3)O[C@@H](CO)[C@H]1O2,0,nt,nt,nt,nt,nt,nt,nt
COc1cc(N=c2ssnc2Cl)c(OC)cc1Cl,27,7,2,11,242,67*,82*,-3
Cc1cc(C)cc(N(C(=O)c2csnn2)C(C(=O)NC2CCCCC2)c2ccccn2)c1 (centres undefined),9,-2,1,2,4,-4,nt,nt
COc1ccc(/C(CC2(O)C(=O)Nc3ccccc32)=N\O)cc1 (centres undefined),14,2,1,-1,-2,-5,nt,nt
COC(=O)c1c(C)nc2ccccc2c1-c1ccccc1,-18,2,4,15,8,-3,nt,nt
COc1ccc(OC)c(C2CC(=O)N3CN(c4ccccc4F)CSC3=C2C#N)c1 (centres undefined),15,-4,-1,-7,-12,67*,21,-3
O=C(O)c1ccc(-n2c(-c3ccc(Br)cc3)n[nH]c2=S)cc1,3,nt,-6,nt,-3,44*,65*,-2
Cc1ccc(NC(=O)COC(=O)c2nn(-c3ccc(Cl)cc3)cc2O)cc1,-6,4,-5,1,20,-4,nt,nt
CC1Sc2ccc(C(=O)NCc3ccccn3)cc2NC1=O (centres undefined),4,-3,3,0,17,55*,33*,-3
C[C@H](O)[C@H](O)[C@H]1CNc2nc(N)[nH]c(=O)c2N1,5,-4,2,14,3,41*,34*,nt
COc1cccc(C2CC(=O)N3CN(c4ccccc4F)CSC3=C2C#N)c1 (centres undefined),3,5,-2,-3,10,57*,31*,-2
O=C(/C=C/c1cccc([N+](=O)[O-])c1)c1cccs1,17,1,-2,-9,0,-4,nt,nt
CCOC(=O)c1ccc(-c2c(C)cc3oc(=O)cc(-c4ccccc4)c3c2C)cc1,4,-6,4,-3,nt,84*,2,nt
COc1cccc(OCc2cc(/C=N/NC(=O)c3ccn[nH]3)ccc2OC)c1,nt,2,1,-7,-17,46*,1,nt
C[C@@H]1CN([C@@H](C)CO)S(=O)(=O)c2ccc(C3=CCCCC3)cc2O[C@@H]1CN(C)Cc1cccnc1,-45,nt,nt,nt,nt,nt,nt,nt
CC(=O)Nc1ccc(S(=O)(=O)NNc2cccc(C)c2)cc1,13,12,3,-5,-16,61*,62*,-3
